Experimental data from different studies.

| Structure (SMILES) | assay | system | setting | endpoint | result |
| --- | --- | --- | --- | --- | --- |
| Cc1ccc2c(c1)C(=O)[C@]1(O)CCN(c3ccc4nc(C)ccc4c3)C1=N2 | – | mouse, brain | intraperitoneal, 10 mg/kg, 30 min, single dose | concentration | 1000 nM |
| CC(C)n1ncc2c(C(=O)NCC3(C)CNC3)cc(C3CC3)nc21 | – | female BALB/c mouse, plasma | intraperitoneal, 50 mg/kg, 2 h | concentration | 2230 ng/mL |
| Cc1cc2c(C(=O)O)cccc2n1-c1nc2c(c(NCc3ccccc3)n1)CCCN2 | metabolic stability | dog, liver microsomes | 1 µM, pH 7.4 | microsomal CLint | 1.15 µL/min/mg |
| C=CC(=O)NC1CCN(c2ncc3ncnc(Nc4ccc(Oc5ccc6c(c5)ncn6C)c(C)c4)c3n2)CC1 | – | – | pH 7.4 | logP | 4.7 |
| O=C(O)CC[C@H](NC(=O)N[C@@H](CCCCNC(=O)[C@H](Cc1ccc2ccccc2c1)NC(=O)[C@H]1CC[C@H](CNC(=O)CN2CCN(CC(=O)O)CCN(CC(=O)O)CCN(CC(=O)O)CC2)CC1)C(=O)O)C(=O)O | shake flask | water | – | logP | -1.01 |
| Cc1nsc(-c2nnc3n2CCN(C(=O)c2ccc(F)cc2)[C@@H]3C)n1 | – | – | – | logP | 1.5 |
| OCc1ccc(-c2nn(Cc3ccccc3)c3ccccc23)o1 | – | male CD-1 mouse, plasma | intraperitoneal, 30 mg/kg | half-life | 1.3 h |
| CONC(=O)c1cccc2c1cc(C)n2-c1nc2c(c(NCc3ccccc3)n1)CCCN2 | metabolic stability | dog, liver microsomes | 1 µM, pH 7.4 | microsomal CLint | 84 µL/min/mg |
| Cc1nc2ccc(OCc3ccc(C(F)(F)F)cc3)cc2[nH]1 | – | male BALB/c mouse, brain | intravenous, 1 mg/kg, 3 h | concentration | 402 ng/g |
| Cc1ccccc1CN1C(=O)C2=C(CCN(Cc3ccccc3)C2)N2CCN=C12 | potentiometric | water | – | logP | 3.09 |
| NCc1ccc(-c2nn(Cc3ccccc3)c3ccccc23)o1 | – | male CD-1 mouse, plasma | intravenous, 5 mg/kg | half-life | 1.08 h |
| NCc1cc2c(cc1F)C(=O)N(C1CCC(=O)NC1=O)C2 (stereo not drawn) | – | male CD-1 mouse, plasma | intravenous, 1 mg/kg, 30 min | concentration | 33.2 ng/mL |
| CN(C)C(=O)c1cc2cnc(Nc3ccc(-c4ccc5c(=O)cc(N6CCOCC6)oc5c4)cc3)nc2n1C1CCCC1.Cl | – | BALB/c mouse, plasma | oral, 20 mg/kg | half-life | 4.6 h |
| O=C1CCC(N2Cc3cc(CO)c(F)cc3C2=O)C(=O)N1 (stereo not drawn) | – | male CD-1 mouse, plasma | intravenous, 1 mg/kg, 1.02 min | concentration | 1790 ng/mL |
| Cc1cccc(CNC(=O)c2cn(CCNC(=O)c3ccccc3Sc3c([N+](=O)[O-])ncn3C)c3cc4c(cc3c2=O)OCO4)n1 | metabolic stability | cynomolgus monkey, blood | 1 µM, whole blood | half-life | 5.92 h |
